Assay outcomes from PubChem BioAssay.
STAT1 activator: activators of IFN-gamma induced STAT1 signaling. actives 2.6% (n = 200,000). activation (% of control), % at 5.5 µM. AID 932. NIH 3T3 STAT1-luciferase reporter, luminescence; 100% = IFN-gamma alone, no compound;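 active = activation above the screen-wide mean activation plus 3 SD, cut at about 130% in these data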
APP 5'UTR act: activates APP 5'UTR luciferase reporter; SH-SY5Y APP 5'UTR luciferase reporter, luminescence; zero percent = DMSO vehicle wells; activation, % at 2 µM; actives 1% (n = 190,000); AID 1276;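 active = activation above a set limit, based on mean plus 3 SD of controls, cut at about 140% in these data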
STAT3 activator: increases IL-6 driven STAT3 reporter signal; actives 0.91% (n = 190,000); U3A cells, IL-6 STAT3-luciferase reporter, luminescence; 100% = signal with IL-6 EC80 alone; activation (% of control), % at 5.6 µM;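 active = activation above the screen-wide mean of compound activation plus 3 SD, cut at about 130% in these data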
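Material: STAT3-luciferase reporter U3A cells. Controls: IL-6-treated wells, 100% activation. Read-out: % activation versus median of IL-6-stimulated wells. Probe or stimulus: IL-6 stimulus at 33 ng/mL final. Timing: compound 1 h, then IL-6 6 h at 37 °C. Signal: reporter luminescence signal.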
STAT1 blocker: STAT1 signaling inhibition | actives 0.35% (n = 200,000) | inhibition, % at 5.5 µM | NIH 3T3 STAT1-luciferase reporter, IFN-gamma, luminescence | AID 920;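 active = inhibition above a set limit, the mean inhibition across all tested compounds plus 3 SD, cut at about 34% in these data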
NF-kB neuron act: raises NF-kB expression in human neuronal cells; actives 1.6% (n = 190,000); fold change at 12.5 µM; NF-kB reporter expression; stronger effect = higher value; in the data active = fold change above about 3.3
STAT3 inh: inhibitors of IL-6 induced STAT3 signaling | U3A cells, IL-6 STAT3-luciferase reporter, luminescence; host cell line lacks STAT1 | inhibition, % at 5.5 µM | actives 0.89% (n = 190,000);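 active = inhibition above the mean inhibition across all screened compounds plus 3 SD, cut at about 44% in these data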
STAT1 activ conf: STAT1 activation, confirmation assay; shares compounds with STAT1 activator; NIH 3T3 STAT1-luciferase reporter, IFN-gamma potentiation, luminescence; 100% = IFN-gamma EC80 alone, no compound; activation (% of control), % at 5.7 µM; actives 97% (n = 1,200);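 active = activation above a set limit carried over from the earlier primary STAT1 screen, cut at about 140% in these data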
NFkB act: activates NF-kappaB, counter-screen to STAT1 activators; HEK293T NF-kB luciferase reporter, TNF-alpha stimulated, luminescence; 100% = TNF-alpha with vehicle only; activation (% of control), % at 5.7 µM; shares compounds with STAT1 activator; actives 43% (n = 1,200);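 active = activation above the mean of solvent-only control wells plus 3 SD, set per campaign, cut at about 130% in these data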;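 note: TNF-alpha given at a submaximal dose yielding about 80% of full reporter signal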
STAT3 act 2: human STAT3 activation in STAT1 activator counter-screen. shares compounds with STAT1 activator. U3A cells STAT3-luciferase reporter, IL-6, luminescence; cells lack STAT1; 100 = IL-6 alone, no compound effect. activation (% of control), % at 5.7 µM. actives 46% (n = 1,200);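 active = activation above the solvent-only control well mean plus 3 SD, set per plate batch, cut at about 110% in these data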;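 note: higher means more STAT3 reporter activation so hits are non-selective activators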
Hits are given with their value; – = inactive; · = no result given. The list is not random: actives were taken first. Their share in the collection is about 5.1%.

SMILES | STAT1 activator | APP 5'UTR act | STAT3 activator | STAT1 blocker | NF-kB neuron act | STAT3 inh | STAT1 activ conf | NFkB act | STAT3 act 2
COc1ccc(-c2noc(-c3ccco3)n2)cc1OC | 152.1 | – | – | – | 5.74 | – | 201.7 | 137.4 | 119.2
CCCCNC(=O)Nc1nc2ccccc2s1 | 151.5 | 148.2 | – | – | – | – | 186.0 | – | 115.7
Cc1ccc(N(CCC(=O)O)S(=O)(=O)c2ccc(C)cc2)cc1 | – | – | – | – | – | – | · | · | ·
O=C(CC(c1ccccc1)c1ccccc1)Nc1ccc2c(c1)OCCO2 | – | – | – | – | – | – | · | · | ·
CCN(C(=O)CN1CCN(c2ccccc2F)CC1)c1c(N)n(Cc2ccccc2)c(=O)[nH]c1=O | – | – | – | – | – | – | · | · | ·
c1ccc(N2CCN(c3cnc4ccccc4n3)CC2)cc1 | 175 | – | – | – | 6.5 | – | 219 | – | –
Cc1[nH]nc(N)c1N=Nc1ccc(Br)cc1 | – | – | – | – | – | – | · | · | ·
CCC(=O)n1nc(-c2ccccc2)nc1SCC(=O)Nc1ccc(C)cc1 | – | – | – | – | – | – | · | · | ·
CC(C)=CC(=O)Nc1ccc(Br)cc1 | 154.3 | – | – | – | 5.61 | – | 171.6 | 141.2 | –
COc1ccccc1-c1nn2c(-c3ccco3)nnc2s1 | 172 | – | – | – | – | – | 192 | 138 | –
C[N+](C)(C)CCOC(=O)C1(c2ccccc2)CCCC1 | – | – | – | – | – | – | · | · | ·
Cc1cc(NCCN2CCOCC2)n2ncc(-c3ccccc3)c2n1 | 165.2 | – | – | – | – | – | 219.1 | 145.8 | 151.7
CCCCN1CCc2[nH]c(=S)[nH]c(=O)c2C1 | – | – | – | – | – | – | · | · | ·
Cc1c(Br)cc(-c2nnco2)cc1Br | – | – | – | – | – | – | · | · | ·
OC(COc1ccccc1)CSc1ncn[nH]1 (stereo not drawn) | – | – | – | – | – | – | · | · | ·
Cn1ccs/c1=N\C(=O)Nc1cccc(Cl)c1 | 156 | – | – | – | 3.7 | – | 184 | 134 | –
CCC(C)(C)NC(=S)Nc1ccc(-c2nc3ccc(C)cc3s2)cc1 | 176.6 | 172.6 | – | – | – | – | 199.6 | – | –
O=P(O)(CN1CCCCCC1)CN1CCCCCC1 | 153.0 | – | – | – | – | – | – | – | –
CCOC(=O)c1[nH]c2ccc(OC)cc2c1NC(C)=O | – | – | – | – | – | – | · | · | ·
COCCCN=C1NN=C(c2cc(C)n(Cc3ccccc3Cl)c2C)CS1 | – | – | – | – | – | – | · | · | ·
CC(=O)c1sc(NC(=O)c2ccccc2F)nc1-c1ccccc1 | 153.6 | 141.3 | – | – | – | – | 170.6 | – | –
Cc1cc(C(=O)Cn2nnc3ccccc3c2=O)c(C)n1-c1c(C)n(C)n(-c2ccccc2)c1=O | – | – | – | – | – | – | · | · | ·
Cc1ccc2nc(NC(=O)CCn3cccc3)sc2c1 | 152.3 | – | – | – | – | – | 141.1 | – | –
Cc1ccccc1NC(=S)NNC(=O)c1cccnc1 | – | – | – | – | – | – | · | · | ·
CCc1cc2c(=O)n(CC(=O)NCCc3ccc(OC)c(OC)c3)cnc2s1 | – | – | – | – | – | – | · | · | ·
COc1ccc(N=Cc2sc(O)c3ccccc23)cc1 | 172.8 | 213.8 | – | – | 13.1 | – | 331.3 | 154.3 | –
Cc1[nH]n(-c2ccccc2)c(=O)c1C=NCc1ccco1 | 157 | – | – | – | 3.8 | – | 186 | – | 118
COc1cc(C(=O)OC2CC3CCC2(C)C3(C)C)ccc1OC(C)=O (stereo not drawn) | – | – | · | – | – | · | · | · | ·
